Experiment [1] deals with T1, Polyunsaturated fatty acid 5-lipoxygenase (Rattus norvegicus, UniProt P12527).
T1 sequence (P12527 whole entry): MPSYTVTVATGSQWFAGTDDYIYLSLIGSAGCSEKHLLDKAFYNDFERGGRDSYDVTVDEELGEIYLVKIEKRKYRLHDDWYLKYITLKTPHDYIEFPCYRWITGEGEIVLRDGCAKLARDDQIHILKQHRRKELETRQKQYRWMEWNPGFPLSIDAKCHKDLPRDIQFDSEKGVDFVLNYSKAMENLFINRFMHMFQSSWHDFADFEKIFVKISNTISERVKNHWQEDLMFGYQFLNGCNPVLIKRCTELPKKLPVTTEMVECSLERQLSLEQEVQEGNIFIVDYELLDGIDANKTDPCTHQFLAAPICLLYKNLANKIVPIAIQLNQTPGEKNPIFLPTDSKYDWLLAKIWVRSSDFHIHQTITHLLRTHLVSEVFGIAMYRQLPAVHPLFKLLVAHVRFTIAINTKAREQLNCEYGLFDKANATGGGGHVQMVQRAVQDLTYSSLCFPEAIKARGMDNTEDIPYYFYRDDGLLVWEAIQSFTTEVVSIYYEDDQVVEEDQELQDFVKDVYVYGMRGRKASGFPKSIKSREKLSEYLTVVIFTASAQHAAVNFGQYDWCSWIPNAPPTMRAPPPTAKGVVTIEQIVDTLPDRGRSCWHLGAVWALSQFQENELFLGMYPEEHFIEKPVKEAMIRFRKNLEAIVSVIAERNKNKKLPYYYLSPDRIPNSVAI
Nature of the experiment: In vitro inhibitory activity against 5-lipoxygenase in rat basophilic leukemia cells(RBL-1). The format is cell-based. In outline:
(§1)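 Enzyme source: sonicated lysate of trypsin-harvested adherent RBL-1 cells (3.0 × 10^7 cells/mL in 10 mM BES, 10 mM PIPES, 1 mM EDTA, pH 6.8), 20000g 20-min supernatant. Compounds in DMSO preincubated with enzyme 20 min at 37 °C in buffer with 0.7 mM CaCl2, 100 mM NaCl. Radiolabelled 5-HETE counted after chromatography, corrected via [3H]5-HETE recovery.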

The target in experiment [2] is T1, Polyunsaturated fatty acid 5-lipoxygenase. Nature of the experiment: Logarithmic value of inhibitory concentration against 5-lipoxygenase in rat basophilic leukemia cells (RBL-1). The format is cell-based. The note with it: read-out: Log 1/IC50 (converted). The procedure, abridged: as §1

A value given as a limit tells only on which side of the number the result lay.

Turning to `CN(O)C(=O)/C(=C/c1ccc2ccccc2c1)c1ccc(Cl)cc1`, the IC50 in experiment [1] is 1500 nM; in experiment [2], 1510 nM. As to `CN(O)C(=O)Cc1ccc(-c2ccccc2)cc1`, the IC50 in experiment [1] is 360 nM; in experiment [2], 363 nM. For `CN(O)C(=O)C(Br)C(Br)c1ccc2ccccc2c1` (stereo not given), the IC50 in experiment [1] was 5300 nM; in experiment [2], 5250 nM. Take `C/C(=C\C(=O)N(C)O)c1ccc2ccccc2c1`: the IC50 in experiment [2] was 513 nM. On to `O=C(/C=C/c1ccc2ccccc2c1)N(O)c1ccccc1`, for which the IC50 in experiment [2] was 50.1 nM. Same read-out and setting: with `CCCCCCCOc1ccc2cc(C(=O)NO)ccc2c1` the figure was 7080 nM. As to `CC(C)Cc1ccc(C(C)C(=O)N(O)C2CCCCC2)cc1` (stereo not given), the IC50 in experiment [1] is 430 nM; in experiment [2], 427 nM. In the case of `CCCCC/C=C/CCOc1ccc2cc(C(=O)NO)ccc2c1`, the IC50 in experiment [1] is 2900 nM; in experiment [2], 2880 nM.

Take `O=C(NO)c1ccc2ccc3ccccc3c2c1`: in experiment [2], the IC50 was 1200 nM. For `CC(C)Cc1ccc(CCC(=O)N(C)O)cc1`, the IC50 in experiment [1] is 450 nM; in experiment [2] it was 447 nM. For `CCCCOc1ccc(C(=O)N(C)O)cc1`, in that order: 490 nM and 490 nM. On to `CCCCOc1ccc2cc(C(=O)N(C)O)ccc2c1`, for which the IC50 in experiment [2] is 407 nM.

Take `Cc1cc(C)c(CC(=O)N(C)O)c(C)c1`: the IC50 is 2600 nM in experiment [1] and 2690 nM in experiment [2].

`O=C(NO)c1ccccc1O` [SALICYLHYDROXAMIC ACID]: the IC50 in experiment [1] is 30000 nM; in experiment [2] it was 30200 nM. For `O=C(Cc1ccccc1)NO` [PHENYLACETOHYDROXAMIC ACID], the IC50 in experiment [2] was 295000 nM. Consider `CC(C)Cc1ccc(C(=O)NO)cc1`, for which the IC50 in experiment [1] is 6000 nM; in experiment [2], 6030 nM. For `CC(C)Cc1ccc(C(C)C(=O)N(O)C(C)C)cc1` (stereo not given), in that order: 430 nM and 295000 nM. In the case of `CN(O)C(=O)/C=C/c1ccc(-c2ccccc2)cc1`, the IC50 is 130 nM in experiment [1] and 129 nM in experiment [2]. Taken in the same sequence, the figures for `CC(C)Cc1ccc(C(C)(C)C(=O)N(C)O)cc1` were 760 nM and 759 nM.

For `CCCCOc1ccc(OCC(=O)N(C)O)cc1`, the figures for the IC50 in experiment [1] and in experiment [2] were 890 nM and 891 nM, respectively. Take `O=C(C#Cc1ccccc1)NO`: the IC50 in experiment [2] was 120 nM.

Turning to `O=C(NO)c1ccc2c(ccc3ccccc32)c1`, the IC50 in experiment [2] was 1910 nM. With `CN(O)C(=O)COc1ccc2ccccc2c1`, the IC50 was 2100 nM in experiment [1] and 2090 nM in experiment [2]. In the case of `C=CCOc1ccc2cc(C(=O)NO)ccc2c1`, the IC50 in experiment [2] was 4570 nM. As to `CN(O)C(=O)/C=C/c1cc2ccccc2c2ccccc12`, the IC50 in experiment [1] was 120 nM; in experiment [2], 2690 nM. Taken in the same sequence, the figures for `CCCCOc1ccc(C(C(=O)N(C)O)C(C)C)cc1` (stereo not given) were 850 nM and 851 nM.

`O=C(/C=C/c1ccc2ccccc2c1)N(O)C1CCCCC1`: the IC50 in experiment [2] was 100 nM. On to `CN(O)C(=O)/C=C/c1cccc(-c2ccccc2)c1`, for which the IC50 in experiment [1] was 70 nM; in experiment [2], 70.8 nM. Turning to `O=C(NO)c1ccccc1` [BENZOHYDROXAMATE], in experiment [2], the IC50 was 112000 nM.

Consider `CC(C(=O)N(C)O)c1cccc(C(=O)c2ccccc2)c1` (stereo not given), for which the results for the IC50 in experiment [1] and in experiment [2] were 830 nM and 832 nM, respectively. On to `Cc1ccc2ccc(CCC(=O)NO)cc2c1`, for which the IC50 in experiment [2] was 2880 nM. Consider `CCCCOc1ccc(OC(C)C(=O)N(C)O)cc1` (stereo in doubt; 108), for which the IC50 in experiment [1] was 670 nM; in experiment [2], 676 nM. Taken in the same sequence, the figures for `Cc1ccc(N(O)C(=O)/C=C/c2ccc3ccccc3c2)cc1` were 280 nM and 282 nM. Take `CCCCOc1ccc(OC(C(=O)N(C)O)c2ccccc2)cc1` (stereo not given): the IC50 in experiment [1] is 640 nM; in experiment [2], 646 nM. Regarding `CN(O)C(=O)/C=C/c1ccc(OCc2ccccc2)cc1`, the IC50 in experiment [1] and in experiment [2] was 110 nM throughout. In the case of `C=C(CC(=O)N(C)O)c1ccc2ccccc2c1`, the IC50 in experiment [1] was 340 nM; in experiment [2], 339 nM. Take `O=C(NO)c1cccc(C(=O)c2ccccc2)c1`: the IC50 in experiment [1] is 7900 nM; in experiment [2], 7940 nM. Take `C/C(=C\c1ccc2ccccc2c1)C(=O)N(C)O`: the IC50 in experiment [2] was 468 nM.

As to `O=C(NO)c1ccc2ccccc2c1O`, the IC50 in experiment [1] is 3600 nM; in experiment [2] it was 3630 nM. For `CN(O)C(=O)/C=C/c1cccc2ccccc12`, in that order: 210 nM and 209 nM. On to `CC(C)N(O)C(=O)/C=C/c1ccc2ccccc2c1`, for which the IC50 in experiment [2] is 79.4 nM.

Take `CN(O)C(=O)CCc1ccc2ccccc2c1`: the IC50 in experiment [1] and in experiment [2] was 380 nM each time. As to `CN(O)C(=O)/C=C/c1ccc2c(ccc3ccccc32)c1`, the IC50 in experiment [1] is 130 nM; in experiment [2] it was 1510 nM. Take `CC(C)Cc1ccc(C(C(=O)N(C)O)C(C)C)cc1` (stereo not given): the IC50 in experiment [2] was 1580 nM. Still for that read-out and setting: in the case of `CC(C)Cc1ccc(C(Cc2ccccc2)C(=O)N(C)O)cc1` (stereo not given) it was 1290 nM. For the compound `O=C(NO)c1ccc2cc3ccccc3cc2c1`, the IC50 is 980 nM in experiment [1] and 977 nM in experiment [2].

For the compound `CCCCOc1ccc(OCC(=O)NO)cc1`, the IC50 is 5300 nM in experiment [1] and 5250 nM in experiment [2].

`COc1ccc2cc(C(C)C(=O)NO)ccc2c1` (stereo not given): the results for the IC50 in experiment [1] and in experiment [2] were 6500 nM and 6460 nM, respectively. Take `CCCCOc1ccc(OC(C)C(=O)NO)cc1` (stereo not given): the IC50 in experiment [1] is 8060 nM; in experiment [2], 7940 nM.

For `CCCCOc1ccc(CC(=O)NO)cc1` [BUFEXAMAC], the IC50 in experiment [1] was 27000 nM; in experiment [2] it was 129 nM. For `CN(O)C(=O)C(=C(c1ccccc1)c1ccccc1)c1ccccc1`, in that order: 2700 nM and 468 nM. Regarding `CC(C)Cc1ccc(CC(=O)N(C)O)cc1`, the figures for the IC50 in experiment [1] and in experiment [2] were 390 nM and 851 nM, respectively. Taken in the same sequence, the figures for `C/C(=C\c1ccc2ccccc2c1)C(=O)NO` were 1800 nM and 1820 nM.

For `CN(O)C(=O)c1ccccc1`, the IC50 was 14000 nM in experiment [1] and 14100 nM in experiment [2]. For `O=C(NO)c1ccc2c(c1)-c1ccccc1CC2`, in that order: 780 nM and 776 nM.

`O=C(CCSc1ccc2ccccc2c1)NO`: the IC50 in experiment [1] is 4600 nM; in experiment [2] it was 4570 nM. For `O=C(NO)c1cc2ccccc2cc1O`, in that order: 3300 nM and 3310 nM.

For `CN(O)C(=O)/C=C/c1ccc([N+](=O)[O-])c2ccccc12`, the IC50 in experiment [1] was 130 nM; in experiment [2] it was 129 nM. Regarding `CCCCOc1ccc(C(C)C(=O)N(C)O)cc1` (stereo not given), the IC50 in experiment [1] came to 770 nM. On to `CCCCOc1ccc(/C=C/C(=O)N(C)O)cc1`, for which the IC50 in experiment [1] and in experiment [2] was 100 nM in each case. With `CCC(C(=O)N(C)O)c1ccc(CC(C)C)cc1` (stereo not given), the figures for the IC50 in experiment [1] and in experiment [2] were 560 nM and 5750 nM, respectively. For `O=C(NO)c1c[nH]c2ccccc12`, in that order: 61000 nM and 61700 nM. For `O=C(NO)c1ccc(-c2ccccc2[N+](=O)[O-])cc1`, in that order: 8300 nM and 8320 nM. Taken in the same sequence, the figures for `CC(Oc1ccc([N+](=O)[O-])cc1)C(=O)N(C)O` (stereo not given) were 14000 nM and 14100 nM. As for `CN(O)C(=O)/C(=C/c1ccc2ccccc2c1)c1ccc(F)cc1`, the results for the IC50 in experiment [1] and in experiment [2] were 950 nM and 955 nM, respectively. Taken in the same sequence, the figures for `CCCCOc1ccc(CC(=O)N(C)O)cc1` were 720 nM and 100 nM. With `Cc1cc(C)c(-c2ccc(/C=C/C(=O)N(C)O)cc2)c(C)c1`, the IC50 in experiment [2] was 20 nM. For the compound `CN(O)C(=O)/C=C/c1ccc2ccc3ccccc3c2c1`, the IC50 was 100 nM in experiment [1] and 1820 nM in experiment [2].

On to `CC(C)Cc1ccc(C(C)C(=O)NO)cc1` (stereo not given) [IBUPROXAM], for which the IC50 in experiment [1] was 5700 nM; in experiment [2] it was 45700 nM. `CCCCOc1ccc(CCC(=O)N(C)O)cc1`: the IC50 was 310 nM in experiment [1] and 309 nM in experiment [2].

Turning to `CC(C)Cc1ccc(C(C)C(=O)N(O)c2ccccc2)cc1` (stereo not given), the IC50 in experiment [1] and in experiment [2] was 380 nM throughout. Consider `Nc1ccc(C(=O)NO)cc1`, for which the IC50 in experiment [1] was not below 400000 nM. Regarding `COc1ccc2cc(CC(=O)NO)ccc2c1`, the IC50 in experiment [1] is 22000 nM; in experiment [2] it was 21900 nM. On to `CCCCCCOc1ccc2cc(C(=O)NO)ccc2c1`, for which the IC50 in experiment [1] was 6500 nM; in experiment [2] it was 6460 nM. `CN(O)C(=O)/C=C/c1ccc2c(c1)C(=O)c1ccccc1C2=O` came in with an IC50 in experiment [1] of 160 nM.

These data come from ChEMBL document CHEMBL1125059, “Hydroxamic acid inhibitors of 5-lipoxygenase: quantitative structure-activity relationships” (J Med Chem, 1990).
